Our source for the IC50, selectivity ratio and inhibition in vivo values is ChEMBL document CHEMBL1153706, “Synthesis of 9-anilinoacridine triazines as new class of hybrid antimalarial agents” (Bioorg Med Chem Lett, 2009).

As a reminder, the IC50 is the concentration at which inhibition is half-maximal. By inhibition in vivo is commonly meant the relative decrease from the control value, in per cent.

Structures are written as SMILES.

In series [1] the test system is Plasmodium falciparum. In words: Antimalarial activity against chloroquine-sensitive Plasmodium falciparum 3D7 after 72 hrs. Format: functional, organism-based. Particulars: 3D7, 72 h. The essentials: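 P. falciparum 3D7 cultured with 0.5% parasitaemia in a 2.5% cell suspension. Compounds are made up as 5 mg/ml DMSO stocks. Twofold serial dilutions (seven concentrations) start at 500 ng/ml, or 25 ng/ml for chloroquine, in duplicate wells. Incubated 72 h, then lysis buffer with SYBR Green I, 1 h at room temperature, fluorescence read. IC50 from non-linear regression dose–response curves.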

A short description of series [2]: Selectivity index, ratio of IC50 for african green monkey (Cercopithecus aethiops) Vero cells to IC50 for chloroquine-sensitive Plasmodium falciparum 3D7. Format: toxicity, cell-based. Particulars: read-out: Ratio IC50. In short, it runs like this:
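Ratio of the Vero IC50 to the 3D7 IC50. Vero monkey kidney […] cells at 1 × 10⁴ cells/well exposed to varying compound concentrations for 72 h, MTT read-out, IC50 from non-linear regression. The 3D7 IC50 comes from a 72 h SYBR Green I fluorescence assay using twofold serial dilutions from 500 ng/ml.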

The test system of series [3] is Plasmodium yoelii. The series is described as follows: Antimalarial activity against chloroquine-resistant Plasmodium yoelii N67 infected in Swiss mice (Mus musculus) assessed as suppression of parasitaemia at 100 mg/kg, peroral for 4 days. Format: functional. Particulars: N67, 96 h, route oral. The essentials:
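Swiss mice (22 2 g), groups of five, inoculated with 1 × 10⁶ parasitized RBC on day 0; dosed once daily days 0–3, orally, 0.1 ml aqueous suspension with a few drops of Tween 80. Parasitaemia read from thin blood smears between days 4 and 6; group mean used for percent suppression versus untreated controls; CQ-treated mice as reference.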

In series [1], `COc1ccc2nc3cc(Cl)ccc3c(Nc3ccc(Nc4nc(N)nc(Nc5ccc(F)cc5)n4)cc3)c2c1` gave a half-inhibitory concentration (IC50) of 119 nM. For the same molecule, in series [2], the selectivity ratio was determined as 37.1.

The molecule `CCCCNc1nc(Nc2ccccc2)nc(Nc2ccc(Nc3c4ccc(Cl)cc4nc4ccc(OC)cc34)cc2)n1` had an IC50 in series [1] of 289 nM. Also, the selectivity ratio in series [2] amounted to 138.

For `CCN1CCN(c2nc(Nc3ccccc3)nc(Nc3ccc(Nc4c5ccc(Cl)cc5nc5ccc(OC)cc45)cc3)n2)CC1`, in series [1], the 50% inhibitory concentration (IC50) turned out to be 19.2 nM. Further, the selectivity ratio in series [2] is 164.

For `COc1ccc2nc3cc(Cl)ccc3c(Nc3ccc(Nc4nc(N)nc(Nc5ccccc5)n4)cc3)c2c1`, the midpoint of inhibition in series [1], the IC50, lay at 68.4 nM. The selectivity ratio in series [2] was 448.

Regarding `CNc1nc(Nc2ccc(F)cc2)nc(Nc2ccc(Nc3c4ccc(Cl)cc4nc4ccc(OC)cc34)cc2)n1`, the IC50 in series [1] worked out at 116 nM. The selectivity ratio in series [2] was determined as 336.

In turn, `COc1ccc2nc3cc(Cl)ccc3c(Nc3ccc(Nc4nc(NCCN(C)C)nc(Nc5ccc(F)cc5)n4)cc3)c2c1` showed an IC50 in series [1] of 40.1 nM. For the same molecule, the selectivity ratio in series [2] worked out at 28.1.

For `COc1ccc2nc3cc(Cl)ccc3c(Nc3ccc(Nc4nc(NN)nc(Nc5ccccc5)n4)cc3)c2c1`, 4.27 nM corresponded to half-maximal inhibition in series [1] (IC50). For the same molecule, the selectivity ratio in series [2] stood at 31.4.

In series [1], `COc1ccc2nc3cc(Cl)ccc3c(Nc3ccc(Nc4nc(Nc5ccccc5)nc(NC5CCCC5)n4)cc3)c2c1` showed an IC50 of 17.5 nM. In series [2], the selectivity ratio amounted to 5010.

With `CCN1CCN(c2nc(Nc3ccc(F)cc3)nc(Nc3ccc(Nc4c5ccc(Cl)cc5nc5ccc(OC)cc45)cc3)n2)CC1`, in series [1], inhibition was half-maximal at 65.6 nM (IC50). In series [2], the selectivity ratio is 193.

`COc1ccc2nc3cc(Cl)ccc3c(Nc3ccc(Nc4nc(NCCCN5CCOCC5)nc(Nc5ccccc5)n4)cc3)c2c1` showed an IC50 in series [1] of 15.1 nM. Further, in series [2], the selectivity ratio turned out to be 61.4.

As to `COc1ccc2nc3cc(Cl)ccc3c(Nc3ccc(Nc4nc(NCCCN(C)C)nc(Nc5ccc(F)cc5)n4)cc3)c2c1`, in series [1], the midpoint of inhibition, the IC50, lay at 35.2 nM. The selectivity ratio in series [2] is 99.8.

`COc1ccc2nc3cc(Cl)ccc3c(Nc3ccc(Nc4nc(NCCN5CCOCC5)nc(Nc5ccc(F)cc5)n4)cc3)c2c1`: in series [1], the IC50 was determined as 20.1 nM. In addition, the selectivity ratio in series [2] came out at 3090. Also, the inhibition in vivo at 100 mg/kg in series [3] was 98.7%.

Molecule `COc1ccc2nc3cc(Cl)ccc3c(Nc3ccc(Nc4nc(NCCN5CCOCC5)nc(Nc5ccccc5)n4)cc3)c2c1` returned a half-inhibitory concentration (IC50) in series [1] of 6.97 nM. Further, the selectivity ratio in series [2] was determined as 2900. For the same molecule, the inhibition in vivo at 100 mg/kg in series [3] turned out to be 96.6%.

Turning to `COc1ccc2nc3cc(Cl)ccc3c(Nc3ccc(Nc4nc(NCCCN5CCOCC5)nc(Nc5ccc(F)cc5)n4)cc3)c2c1`, it took 45.1 nM to reach half-maximal inhibition in series [1] (IC50). Moreover, the selectivity ratio in series [2] is 1560.

Regarding `CCN(CC)CCCC(C)Nc1ccnc2cc(Cl)ccc12` (stereo unspecified) [CHLOROQUINE], the inhibition in vivo at 100 mg/kg in series [3] was 99.9%.

In series [1], `COc1ccc2nc3cc(Cl)ccc3c(Nc3ccc(Nc4nc(NCCO)nc(Nc5ccccc5)n4)cc3)c2c1` registered an IC50 of 9.46 nM. In addition, the selectivity ratio in series [2] is 755. In addition, in series [3], the inhibition in vivo at 100 mg/kg came to 58.5%.

As for `CCN(CC)CCNc1nc(Nc2ccc(F)cc2)nc(Nc2ccc(Nc3c4ccc(Cl)cc4nc4ccc(OC)cc34)cc2)n1`, in series [1], the IC50 is 27.9 nM. The selectivity ratio in series [2] stood at 155. Moreover, the inhibition in vivo at 100 mg/kg in series [3] came to 95.4%.

In the case of `CCN(CC)CCNc1nc(Nc2ccccc2)nc(Nc2ccc(Nc3c4ccc(Cl)cc4nc4ccc(OC)cc34)cc2)n1`, the IC50 in series [1] is 21.8 nM. Besides, the selectivity ratio in series [2] came out at 137.

`COc1ccc2nc3cc(Cl)ccc3c(Nc3ccc(Nc4nc(NCCCO)nc(Nc5ccccc5)n4)cc3)c2c1` registered a half-maximal inhibitory concentration (IC50) in series [1] of 365 nM. Besides, the selectivity ratio in series [2] stood at 17.4.

In series [1], `COc1ccc2nc3cc(Cl)ccc3c(Nc3ccc(Nc4nc(NCCN(C)C)nc(Nc5ccccc5)n4)cc3)c2c1` came in with an IC50 of 7.95 nM. In series [2], the selectivity ratio was 160. Also, in series [3], the inhibition in vivo at 100 mg/kg came to 49%.

As to `COc1ccc2nc3cc(Cl)ccc3c(Nc3ccc(Nc4nc(Nc5ccccc5)nc(N5CCN(C)CC5)n4)cc3)c2c1`, the IC50 in series [1] was 22.1 nM. Further, the selectivity ratio in series [2] came to 146.

`COc1ccc2nc3cc(Cl)ccc3c(Nc3ccc(Nc4nc(NCCCN(C)C)nc(Nc5ccccc5)n4)cc3)c2c1`: in series [1], half-maximal inhibition (IC50) required 4.21 nM. The selectivity ratio in series [2] stood at 295. Further, the inhibition in vivo at 100 mg/kg in series [3] came to 95.7%.

`COc1ccc2nc3cc(Cl)ccc3c(Nc3ccc(Nc4nc(Nc5ccc(F)cc5)nc(N5CCN(C)CC5)n4)cc3)c2c1` registered a half-inhibitory concentration (IC50) in series [1] of 49.4 nM. The selectivity ratio in series [2] was 210.
